Compound activity (PubChem BioAssay)
Shown are actives, neighbours in structure and some others; about 1% of the full set was active somewhere.
eIF2B yeast act: GCN4-lacZ reporter reduction in eIF2B-epsilon mutant yeast, primary screen, S. cerevisiae, eIF2B-epsilon R284H, Beta-Glo luminescence. inhibition, % at 25 µM (by protocol). actives 0.91% (n = 27,000). AID 688, 2007;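 active = mutant luminescence inhibited past about 50% while wild type luminescence and mutant growth stay under set limits, limit read from the data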
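Material: yeast eIF2B-epsilon R284H mutant carrying GCN4–beta-galactosidase fusion. Medium: YPD yeast growth medium. Incubation: 16 h growth with compound at 30 °C, 90 min Beta-Glo step. Signal: Beta-Glo luminescence plus absorbance at 595 nm. Evaluation: % inhibition of reporter signal and growth versus controls. Doses: 25 µM single dose.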
Yeast tox: yeast growth toxicity, wild-type and mutant, primary screen, cytotoxicity control for eIF2B function restoration project, wild-type and eIF2Bepsilon R284H mutant, A595; S. cerevisiae wild-type growth, A595 turbidity, 16 h; growth inhibition, % at 25 µM (by protocol); actives 0.3% (n = 30,000);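 active = mutant and wild-type yeast strains alike exhibit over 30% growth inhibition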;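 note: 0% = untreated cell controls and 100% = YPD media blanks without cells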
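system = S. cerevisiae wild-type or eIF2Bepsilon-R284H mutant strain | buffer or medium = YPD medium | dosing = one dose, 25 µM compound, 0.2% DMSO | schedule = 16 h at 30 °C | measured by = A595 turbidity | evaluation = growth inhibition (%) versus cell controls and blanks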
Active calls of the source: *; . = not tested or not shown; ! = not active in a repeat.

SMILES | eIF2B yeast act | Yeast tox
CCCC(C(=O)c1ccccc1)n1cncn1 (configuration not stated) | 6 | 2
CN1C(=O)NC(c2ccccc2)C2=C1CN(CCc1ccccc1)C2=O (configuration not stated) | -25 | 21
CCCCCOC(=O)c1cc(=O)[nH]c2ccccc12 | 13 | 15
CN1CCN(C2=Cc3ccccc3Sc3cc(F)c(Cl)cc32)CC1 | 98 | 99*
CCC(CC)COC(=O)C(C#N)c1nc2ccccc2nc1N1CCOCC1 (configuration not stated) | 14 | 12
CCOCC(=O)Nc1ccc(F)c(F)c1 | 12 | 0
Cc1ccc(OC(=O)CCc2c(C)nc3ncnn3c2C)cc1 | 42 | -6
Fc1ccc(Nc2nc(Oc3ccccc3F)nc(N3CCCC3)n2)cc1 | . | 2
CCOC(=O)C1(CCSC)NC(c2ccco2)C2C(=O)N(C)C(=O)C21 (configuration not stated) | 72* | -14
COc1ccccc1-c1nnc2sc(COc3ccc(Cl)cc3)nn12 | 63* | 2
Cc1ccccc1-c1cc(-c2ccccc2O)n[nH]1 | 20 | 18
Cc1ccc(-c2cc3nc(-c4ccccc4)cc(N4CCOCC4)n3n2)cc1 | . | -30
CCOC(=O)c1cc(S(=O)(=O)N2CCN(C(=O)OCC)CC2)cn1C | 67* | -1
O=c1cc(NCc2ccco2)[nH]c(=O)n1-c1ccc(Br)cc1 | -26 | -8
CCOC(=O)c1c(N)nn(C(=O)C(C)C)c1-c1ccc(OC)cc1 | 12 | -41
CCC(=O)N1CCc2cc(S(=O)(=O)NC(C(=O)NCc3ccccc3)C(C)C)ccc21 (configuration not stated) | 55* | 3
CC/C(=N\O)c1ccc(O)c(OC)c1 | -10 | 1
c1ccc(-c2cc(-c3nn4c(-c5ccco5)nnc4s3)c3ccccc3n2)cc1 | 72* | -15
Nc1nc2ccc(-c3nc4ccccc4o3)cc2s1 | 24 | 21
Cc1ccccc1OCc1nc2c3cnn(C)c3ncn2n1 | 55* | -14
CCOC(=O)CN(C(=O)Cn1nnc2ccccc21)C(C(=O)NCCOC)c1ccccc1C (configuration not stated) | 33 | -12
Fc1ccc(SCCc2ccncc2)cc1 | . | 59*!
CC(C)CNc1c(N)c(=O)oc2ccccc12 | 19 | 12
Fc1cccc(-c2cc3nc(-c4ccccc4)cc(N4CCC5(CC4)OCCO5)n3n2)c1 | -2 | .
Cc1ccc(-n2c(C)cc(C3N=C(N)Nc4nc5ccccc5n43)c2C)c(C)c1 (configuration not stated) | 63 | 92*
SMILES | eIF2B yeast act | Yeast tox
O=C(CC1Nc2ccccc2NC1=O)NC1CCCCC1 (configuration not stated) | 58* | -16
CCCCCCCc1nc2c(=O)[nH]c3ccccc3c2o1 | -1 | 10
Cc1cc(N2CCC(C)CC2)n2nc(C)c(-c3ccccc3)c2n1 | 12 | 10
CN1CCN(CCC(=O)Nc2ccc3c(c2)OCO3)CC1 | 56* | 7
CN(c1ccccc1)c1nc(-n2ccnc2)nc(-n2ccnc2)n1 | 28 | -2
CCOC(=O)N1CCN(C(=O)CC(C(=O)N2CCc3ccccc32)n2ccnc2)CC1 (configuration not stated) | 0 | 13
Cc1nnc(NC2CCCCC2)[nH]c1=O | 65* | 15
CC1=C(C(=O)OC2CCCCCCC2)C(c2cc3c(cc2Br)OCO3)CC(=O)N1 (configuration not stated) | . | 5
COc1cc(/C=C2\C(=O)N(CCC#N)N=C2C)c(Br)cc1OC(C)C | 53* | -17
CCCCCOc1ccc(CSc2ncn[nH]2)cc1 | 33 | 14
COCC(=O)Nc1cc(OC)c(Cl)cc1OC | 55* | -5
CC(C)c1nc(-c2c(N)n(C)c(=O)n(C)c2=O)sc1C(=O)C(C)(C)C | 21 | 17
CCCOc1ccc(N2C(=O)CC(SC(=NCC)Nc3cccc(F)c3)C2=O)cc1 (configuration not stated) | 53* | -44
CC(C)(O)C#Cc1ccc(C(=O)NCc2ccccc2)s1 | 4 | 8
CC(=O)Nc1ccc(C(=O)NC2CCCC2)cc1 | 51* | -23
CCn1c(SCc2cccc(C)c2)nnc1-c1ccc(C)cc1 | 16 | 4
CCC(=O)N1CCc2cc(S(=O)(=O)NC(C(=O)NCc3ccc(F)cc3)C(C)C)ccc21 (configuration not stated) | 27 | 2
CC(C)NC(=O)c1cc(-c2cccs2)on1 | 24 | 18
Cn1c(=O)n(CC(=O)N2CCOCC2)c2ccccc21 | 27 | 1
